Measured values taken from ChEMBL document CHEMBL1144917, “Synthetic, nondegradable diadenosine polyphosphates and diinosine polyphosphates: their effects on insulin-secreting cells and cultured vascular smooth muscle cells” (J Med Chem, 2003).

Tests used:
Rattus norvegicus [1] = species: Rattus norvegicus; assay: Percent of compound radioactivity ([3H]-Ap4A Degradation) in heparinized rat plasma (saline); format: functional
In short: (§1)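 Heparinized rat plasma (40 μL) incubated 15 min with 10 nM [3H]Ap4A plus 3 μL saline or 3 μL of a 1 mM analogue solution. Products resolved by TLC on silica gel in dioxane/conc. ammonia/water (6:1:4) alongside unlabeled standards, and spots scintillation counted. Reported as percent of radioactivity per species; mean ± SE of two experiments.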

Rattus norvegicus [2] = species: Rattus norvegicus; assay: Percent of compound radioactivity ([3H]-Ap4A Degradation), in presence of added Ap(s)pCHClpp(s)A, in heparinized rat plasma; format: functional; parameters: concentration or dose not given beside the values; in short: as §1
INS1 [3] = assay: Percent of compound radioactivity ([3H]-Ap4A Degradation), in presence of added Ap4A, in the incubation medium of INS-1 cell membranes; format: functional, cell-based; parameters: concentration or dose not given beside the values
In short: (§2)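 Membranes from half-confluent INS-1 cells incubated 10 min at 37 °C in KRH buffer with 5.6 mM glucose, 0.31 μM [3H]Ap4A, with or without 30 μM unlabeled nucleotide. Medium aliquot mixed with unlabeled standards, TLC on silica gel in dioxane/conc. ammonia/water (6:1:4) for 2 h. UV-located spots cut out and scintillation counted. Reported as percent of radioactivity per species; mean ± SE of two experiments.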

INS1 [4] = assay: Percent of compound radioactivity ([3H]-Ap4A Degradation), determined in the incubation medium of INS-1 cell membranes; format: functional, cell-based; parameters: concentration or dose not given beside the values; in short: as §2
Rattus norvegicus [5] = species: Rattus norvegicus; assay: Percent of compound radioactivity ([3H]-Ap4A Degradation), in presence of added Ap(s)pCH2pp(s)A, in heparinized rat plasma; format: functional; parameters: concentration or dose not given beside the values; in short: as §1
INS1 [6] = assay: Percent of compound radioactivity ([3H]-Ap4A Degradation), in presence of added Ap(s)pCHClpp(s)A, in the incubation medium of INS-1 cell membranes; format: functional, cell-based; in short: as §2
INS1 [7] = assay: Percent of compound radioactivity ([3H]-Ap4A Degradation), in presence of added Ap(s)pCH2pp(s)A, in the incubation medium of INS-1 cell membranes; format: functional, cell-based; in short: as §2

| Compound | Radioactivity (Rattus norvegicus [1]) | Radioactivity (Rattus norvegicus [2]) | Radioactivity (INS1 [3]) | Radioactivity (INS1 [4]) | Radioactivity (Rattus norvegicus [5]) | Radioactivity (INS1 [6]) | Radioactivity (INS1 [7]) |
| --- | --- | --- | --- | --- | --- | --- | --- |
| Nc1ncnc2c1ncn2[C@@H]1O[C@H](COP(=O)(O)O)[C@@H](O)[C@H]1O | 2.4% | 2.31% | 0.8% | 5.3% | 1.98% | – | – |
| Nc1ncnc2c1ncn2[C@@H]1O[C@H](COP(=O)(O)OP(=O)(O)OP(=O)(O)OP(=O)(O)OC[C@H]2O[C@@H](n3cnc4c(N)ncnc43)[C@H](O)[C@@H]2O)[C@@H](O)[C@H]1O | 21.5% | 26.5% | 70% | 52.4% | 31.6% | 61.3% | 54.9% |
| Nc1ncnc2c1ncn2[C@@H]1O[C@H](COP(=O)(O)OP(=O)(O)OP(=O)(O)O)[C@@H](O)[C@H]1O | 42.1% | 40.5% | 4% | 8.4% | 37.6% | – | 8.2% |
| Nc1ncnc2c1ncn2[C@@H]1O[C@H](CO)[C@@H](O)[C@H]1O | < 1% | < 1% | 15.1% | 22.4% | < 1% | 14.3% | 19.4% |
| Nc1ncnc2c1ncn2[C@@H]1O[C@H](COP(=O)(O)OP(=O)(O)O)[C@@H](O)[C@H]1O | 22.3% | 30.6% | 7.8% | 11.3% | 27.4% | 8.8% | 9.3% |
